Laboratory results reported in ChEMBL document CHEMBL3797084, “Design and evaluation of novel oxadiazole derivatives as potential prostate cancer agents” (Bioorg Med Chem Lett, 2016).
pIC50: −log10 of the molar value.

What was measured:
LNCaP = assay: Cytotoxicity against human LNCAP cells assessed as growth inhibition after 24 hrs by sulforhodamine B assay; assay type: functional, cell-based
Summary of the method: (§1)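 LNCaP and PC-3 were kept as monolayers in RPMI with 10% heat-inactivated FBS and penicillin/streptomycin at 37 °C in 5% CO2. Cells were seeded, left overnight, then treated at various concentrations in triplicate wells for 24 h. They were fixed with 10% TCA for 1 h at 4 °C and stained 10 min with 0.4% SRB in 1% acetic acid. Bound dye was solubilized in Tris-HCl and read at 564 nm. IC50 came from a Boltzmann sigmoidal nonlinear fit, as the mean of at least three experiments.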

[1] = Cytotoxicity against human PC3 cells assessed as growth inhibition after 24 hrs by sulforhodamine B assay; assay type: functional, cell-based; conditions: PC-3, 24 h; summary of the method: as §1
[2] = Cell cycle arrest in human PC3 cells assessed as accumulation at G2/M phase at 0.2 uM after 48 hrs by propidium iodide staining-based flow cytometry (reference value: 25.1%); assay type: functional; conditions: PC-3
PC-3 [3] = assay: Induction of apoptosis in human PC3 cells assessed as necrotic cells at 0.2 uM after 48 hrs by propidium iodide staining-based flow cytometry (reference value: 0.4%); assay type: functional
[4] = Cell cycle arrest in human PC3 cells assessed as accumulation at S phase at 0.2 uM after 48 hrs by propidium iodide staining-based flow cytometry (reference value: 6.9%); assay type: functional; conditions: PC-3
PC-3 [5] = assay: Induction of apoptosis in human PC3 cells assessed as viable cells at 0.2 uM after 48 hrs by propidium iodide staining-based flow cytometry (reference value: 91%); assay type: functional; conditions: PC-3, 48 h, read-out: Activity
[6] = Cell cycle arrest in human PC3 cells assessed as accumulation at G0/G1 phase at 0.2 uM after 48 hrs by propidium iodide staining-based flow cytometry (reference value: 58%); assay type: functional; conditions: PC-3
PC-3 [7] = assay: Induction of apoptosis in human PC3 cells assessed as early apoptotic cells at 0.2 uM after 48 hrs by propidium iodide staining-based flow cytometry (reference value: 4.4%); assay type: functional
[8] = Cell cycle arrest in human PC3 cells assessed as accumulation at sub G0/G1 phase at 0.2 uM after 48 hrs by propidium iodide staining-based flow cytometry (reference value: 1.6%); assay type: functional; conditions: PC-3
PC-3 [9] = assay: Induction of apoptosis in human PC3 cells assessed as late apoptotic cells at 0.2 uM after 48 hrs by propidium iodide staining-based flow cytometry (reference value: 4.2%); assay type: functional

| Structure (SMILES) | pIC50 (LNCaP) | pIC50 [1] | also measured |
| --- | --- | --- | --- |
| O=c1[nH]cc(F)c(=O)[nH]1 [FLUOROURACIL] | 7.52 | 7.52 | – |
| O=C(Nc1nnc(-c2ccccc2)o1)c1ccccc1 | 5.88 | 6.66 | Activity [2]: 21.2%; Activity (PC-3 [3]): 21.3%; Activity [4]: 9%; viability at 0.2 µM (PC-3 [5]): 49.7%; Activity [6]: 50.8%; Activity (PC-3 [7]): 13.2%; Activity [8]: 12.1%; Activity (PC-3 [9]): 15.8% |
| O=C(Nc1nnc(-c2ccccc2)o1)c1ccc2ccccc2c1 | 4.49 | 4.59 | – |
| O=S(=O)(Nc1nnc(-c2ccc3ccccc3c2)o1)c1ccc2ccccc2c1 | 5.49 | 4.32 | – |
| O=C(Nc1nnc(-c2ccc3ccccc3c2)o1)c1ccc(C(F)(F)F)cc1 | 5.18 | 4.96 | – |
| O=S(=O)(Nc1nnc(-c2ccc(C(F)(F)F)cc2)o1)c1ccc2ccccc2c1 | 5.41 | 4.65 | – |
| O=S(=O)(Nc1nnc(-c2ccc(C(F)(F)F)cc2)o1)c1ccccc1 | 5.60 | 5.08 | – |
